Activity calls are given as the source filed them. The calls are words filed in the database; no cut-off is given here.
Assays:
[1] = biological target: cAMP-dependent protein kinase type I-alpha regulatory subunit (Homo sapiens) (UniProt P10644); assay: Binding affinity to recombinant human full length PKA-R1alpha expressed in Escherichia coli BL21 DE3-RIL cells assessed as reduction in interaction with AKAP at 20 nM by fluorescence polarization analysis
Procedure, shortened: (§1)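 Single-concentration direct FP screen: 5 μM full-length recombinant human RIα or RIβ mixed with 20 nM 5(6)-FAM-labelled peptide in 20 mM MOPS pH 7, 150 mM NaCl, 0.005% (v/v) CHAPS. Read at room temperature, Ex 482 nm/Em 520 nm, in duplicate.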

[2] = biological target: cAMP-dependent protein kinase type I-beta regulatory subunit (Homo sapiens) (UniProt P31321); assay: Binding affinity to recombinant human full length PKA-R1beta expressed in Escherichia coli BL21 DE3-RIL cells assessed as reduction in interaction with AKAP at 20 nM by fluorescence polarization analysis; procedure, shortened: as §1
Sequence of cAMP-dependent protein kinase type I-beta regulatory subunit (Homo sapiens) (P31321 whole entry): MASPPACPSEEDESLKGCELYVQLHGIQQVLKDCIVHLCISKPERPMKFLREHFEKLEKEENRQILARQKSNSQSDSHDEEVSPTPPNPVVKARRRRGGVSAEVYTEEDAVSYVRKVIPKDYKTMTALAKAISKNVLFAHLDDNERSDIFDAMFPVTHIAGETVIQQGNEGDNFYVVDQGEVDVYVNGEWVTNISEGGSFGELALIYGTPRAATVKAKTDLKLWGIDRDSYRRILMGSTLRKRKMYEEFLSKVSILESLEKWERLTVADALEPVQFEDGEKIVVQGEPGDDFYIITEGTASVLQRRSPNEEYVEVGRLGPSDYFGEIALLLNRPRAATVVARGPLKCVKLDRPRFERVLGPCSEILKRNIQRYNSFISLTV

Sequence of cAMP-dependent protein kinase type I-alpha regulatory subunit (Homo sapiens) (P10644 whole entry): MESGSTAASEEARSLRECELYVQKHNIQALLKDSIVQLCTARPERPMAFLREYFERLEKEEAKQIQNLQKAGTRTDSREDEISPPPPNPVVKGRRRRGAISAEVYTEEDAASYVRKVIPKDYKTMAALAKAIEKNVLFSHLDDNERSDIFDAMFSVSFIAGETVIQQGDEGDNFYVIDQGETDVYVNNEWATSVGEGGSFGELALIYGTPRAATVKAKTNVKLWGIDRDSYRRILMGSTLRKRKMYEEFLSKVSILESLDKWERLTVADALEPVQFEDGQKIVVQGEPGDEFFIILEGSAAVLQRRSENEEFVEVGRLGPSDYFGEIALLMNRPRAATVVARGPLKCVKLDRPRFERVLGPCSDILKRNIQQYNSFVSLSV

| SMILES | Activity [1] | Activity [2] |
| --- | --- | --- |
| CC(C)C[C@H](NC(=O)[C@H](C)NC(=O)[C@]1(C)CCC/C=C/CCC[C@](C)(NC(=O)[C@H](CO)NC(=O)[C@@H](NC(=O)[C@H](CC(C)C)NC(=O)[C@H](Cc2ccccc2)NC(=O)[C@H](CCCCN)NC(=O)[C@H](C)NC(=O)[C@H](C)NC(=O)[C@H](CCCCN)NC(=O)[C@H](CCCCN)NC(=O)COCCOCCOCCN)C(C)C)C(=O)N[C@@H](C)C(=O)N[C@@H](CC(C)C)C(=O)N[C@@H](CCCCN)C(=O)N1)C(=O)N[C@@H](CCCCN)C(=O)O | inactive | inactive |
| CC(C)C[C@H](NC(=O)[C@H](C)NC(=O)[C@]1(C)CCC/C=C/CCC[C@](C)(NC(=O)[C@H](CO)NC(=O)[C@@H](NC(=O)[C@H](CC(C)C)NC(=O)[C@H](C)NC(=O)[C@H](CCCCN)NC(=O)[C@H](C)NC(=O)[C@H](CC(C)C)NC(=O)[C@H](CCCCN)NC(=O)[C@H](CCCCN)NC(=O)COCCOCCOCCN)C(C)C)C(=O)N[C@@H](C)C(=O)N[C@@H](CC(C)C)C(=O)N[C@@H](CCCCN)C(=O)N1)C(=O)N[C@@H](CCCCN)C(=O)O | inactive | inactive |
| CC(C)C[C@H](NC(=O)[C@H](C)NC(=O)[C@]1(C)CCC/C=C/CCC[C@](C)(NC(=O)[C@H](CO)NC(=O)[C@@H](NC(=O)[C@H](CC(C)C)NC(=O)[C@H](Cc2ccccc2)NC(=O)[C@H](CCCCN)NC(=O)[C@H](C)NC(=O)[C@H](CC(C)C)NC(=O)[C@H](CCCCN)NC(=O)[C@H](CCCCN)NC(=O)COCCOCCOCCN)C(C)C)C(=O)N[C@@H](C)C(=O)N[C@@H](CC(C)C)C(=O)N[C@@H](CCCCN)C(=O)N1)C(=O)N[C@@H](CCCCN)C(=O)O | inactive | inactive |
| CC(C)C[C@H](NC(=O)[C@H](C)NC(=O)[C@]1(C)CCC/C=C/CCC[C@](C)(NC(=O)[C@H](CO)NC(=O)[C@@H](NC(=O)[C@H](C)NC(=O)[C@H](Cc2ccccc2)NC(=O)[C@H](CCCCN)NC(=O)[C@H](C)NC(=O)[C@H](CC(C)C)NC(=O)[C@H](CCCCN)NC(=O)[C@H](CCCCN)NC(=O)COCCOCCOCCN)C(C)C)C(=O)N[C@@H](C)C(=O)N[C@@H](CC(C)C)C(=O)N[C@@H](CCCCN)C(=O)N1)C(=O)N[C@@H](CCCCN)C(=O)O | inactive | inactive |
| CC(C)C[C@@H]1NC(=O)[C@H](C)NC(=O)[C@@](C)(NC(=O)[C@H](CO)NC(=O)[C@@H](NC(=O)[C@H](CC(C)C)NC(=O)[C@H](Cc2ccccc2)NC(=O)[C@H](CCCCN)NC(=O)[C@H](C)NC(=O)[C@H](CC(C)C)NC(=O)[C@H](CCCCN)NC(=O)[C@H](CCCCN)NC(=O)COCCOCCOCCN)C(C)C)CCC/C=C/CCC[C@@](C)(C(=O)N[C@@H](C)C(=O)N[C@@H](CC(C)C)C(=O)N[C@@H](CCCCN)C(=O)O)NC(=O)[C@H](C)NC1=O | inactive | inactive |
| CC(C)C[C@H](NC(=O)[C@H](C)NC(=O)[C@]1(C)CCC/C=C/CCC[C@](C)(NC(=O)[C@H](CO)NC(=O)[C@@H](NC(=O)[C@H](CC(C)C)NC(=O)[C@H](Cc2ccccc2)NC(=O)[C@H](CCCCN)NC(=O)[C@H](C)NC(=O)[C@H](CC(C)C)NC(=O)[C@H](CCCCN)NC(=O)[C@H](CCCCN)NC(=O)COCCOCCOCCN)C(C)C)C(=O)N[C@@H](C)C(=O)N[C@@H](CC(C)C)C(=O)N[C@@H](CCCCN)C(=O)N1)C(=O)N[C@@H](C)C(=O)O | inactive | inactive |
| CC(C)C[C@H](NC(=O)[C@H](C)NC(=O)[C@]1(C)CCC/C=C/CCC[C@](C)(NC(=O)[C@H](CO)NC(=O)[C@@H](NC(=O)[C@H](CC(C)C)NC(=O)[C@H](Cc2ccccc2)NC(=O)[C@H](CCCCN)NC(=O)[C@H](C)NC(=O)[C@H](CC(C)C)NC(=O)[C@H](CCCCN)NC(=O)[C@H](C)NC(=O)COCCOCCOCCN)C(C)C)C(=O)N[C@@H](C)C(=O)N[C@@H](CC(C)C)C(=O)N[C@@H](CCCCN)C(=O)N1)C(=O)N[C@@H](CCCCN)C(=O)O | inactive | inactive |
| CC(C)C[C@H](NC(=O)[C@H](C)NC(=O)[C@H](CCCCN)NC(=O)COCCOCCOCCN)C(=O)N[C@@H](C)C(=O)N[C@@H](CCCCN)C(=O)N[C@@H](Cc1ccccc1)C(=O)N[C@@H](CC(C)C)C(=O)N[C@H](C(=O)N[C@@H](CO)C(=O)N[C@@]1(C)CCC/C=C/CCC[C@@](C)(C(=O)N[C@@H](C)C(=O)N[C@@H](CC(C)C)C(=O)N[C@@H](CCCCN)C(=O)O)NC(=O)[C@H](CCCCN)NC(=O)[C@H](CC(C)C)NC(=O)[C@H](C)NC1=O)C(C)C | inactive | inactive |
| CC(C)C[C@H](NC(=O)[C@H](C)NC(=O)[C@]1(C)CCC/C=C/CCC[C@](C)(NC(=O)[C@H](CO)NC(=O)[C@H](C)NC(=O)[C@H](CC(C)C)NC(=O)[C@H](Cc2ccccc2)NC(=O)[C@H](CCCCN)NC(=O)[C@H](C)NC(=O)[C@H](CC(C)C)NC(=O)[C@H](CCCCN)NC(=O)[C@H](CCCCN)NC(=O)COCCOCCOCCN)C(=O)N[C@@H](C)C(=O)N[C@@H](CC(C)C)C(=O)N[C@@H](CCCCN)C(=O)N1)C(=O)N[C@@H](CCCCN)C(=O)O | inactive | inactive |
| CC(C)C[C@H](NC(=O)[C@H](C)NC(=O)[C@]1(C)CCC/C=C/CCC[C@](C)(NC(=O)[C@H](CO)NC(=O)[C@@H](NC(=O)[C@H](CC(C)C)NC(=O)[C@H](Cc2ccccc2)NC(=O)[C@H](CCCCN)NC(=O)[C@H](C)NC(=O)[C@H](CC(C)C)NC(=O)[C@H](CCCCN)NC(=O)[C@H](CCCCN)NC(=O)COCCOCCOCCN)C(C)C)C(=O)N[C@@H](C)C(=O)N[C@@H](C)C(=O)N[C@@H](CCCCN)C(=O)N1)C(=O)N[C@@H](CCCCN)C(=O)O | inactive | inactive |
| CC(C)C[C@@H]1NC(=O)[C@H](C)NC(=O)[C@@](C)(NC(=O)[C@H](CO)NC(=O)[C@@H](NC(=O)[C@H](CC(C)C)NC(=O)[C@H](Cc2ccccc2)NC(=O)[C@H](CCCCN)NC(=O)[C@H](C)NC(=O)[C@H](CC(C)C)NC(=O)[C@H](CCCCN)NC(=O)[C@H](CCCCN)NC(=O)COCCOCCOCCN)C(C)C)CCC/C=C/CCC[C@@](C)(C(=O)N[C@@H](C)C(=O)N[C@@H](C)C(=O)N[C@@H](CCCCN)C(=O)O)NC(=O)[C@H](CCCCN)NC1=O | inactive | inactive |
| CC(C)C[C@H](NC(=O)[C@H](C)NC(=O)[C@]1(C)CCC/C=C/CCC[C@](C)(NC(=O)[C@H](CO)NC(=O)[C@@H](NC(=O)[C@H](CC(C)C)NC(=O)[C@H](Cc2ccccc2)NC(=O)[C@H](C)NC(=O)[C@H](C)NC(=O)[C@H](CC(C)C)NC(=O)[C@H](CCCCN)NC(=O)[C@H](CCCCN)NC(=O)COCCOCCOCCN)C(C)C)C(=O)N[C@@H](C)C(=O)N[C@@H](CC(C)C)C(=O)N[C@@H](CCCCN)C(=O)N1)C(=O)N[C@@H](CCCCN)C(=O)O | inactive | inactive |
| CC(C)C[C@H](NC(=O)[C@H](C)NC(=O)[C@]1(C)CCC/C=C/CCC[C@](C)(NC(=O)[C@H](C)NC(=O)[C@@H](NC(=O)[C@H](CC(C)C)NC(=O)[C@H](Cc2ccccc2)NC(=O)[C@H](CCCCN)NC(=O)[C@H](C)NC(=O)[C@H](CC(C)C)NC(=O)[C@H](CCCCN)NC(=O)[C@H](CCCCN)NC(=O)COCCOCCOCCN)C(C)C)C(=O)N[C@@H](C)C(=O)N[C@@H](CC(C)C)C(=O)N[C@@H](CCCCN)C(=O)N1)C(=O)N[C@@H](CCCCN)C(=O)O | inactive | inactive |

Reference: ChEMBL document CHEMBL4184287, “Investigating PKA-RII specificity using analogs of the PKA:AKAP peptide inhibitor STAD-2” (Bioorg Med Chem, 2018)
